Reference: ChEMBL document CHEMBL3994616, “Rational design, synthesis, and evaluation of novel 2,4-Chloro- and Hydroxy-Substituted diphenyl Benzofuro[3,2-b]Pyridines: Non-intercalative catalytic topoisomerase I and II dual inhibitor” (Eur J Med Chem, 2017)
Where a name gives a salt, the structure may show the parent alone. Active and inactive are the calls of the source. No cut-off for these calls is given here.

Assays:
HCT-15 [1] = assay: Antiproliferative activity against human HCT15 cells after 72 hrs by CCK8 assay; assay type: functional, cell-based; conditions: HCT-15, 72 h
Method in brief: (§1)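 Cells seeded at 2-4 x 10⁴ per well, cultured overnight in medium with 10% FBS at 37 °C, 5% CO₂, then serum-starved 4 h. Graded compound concentrations added for 72 h, CCK-8 added for a further 4 h, absorbance read at 450 nm. IC50 from a four-parameter logistic fit. Results come from three experiments, each in triplicate.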

HeLa = assay: Antiproliferative activity against human HeLa cells after 72 hrs by CCK8 assay; assay type: functional, cell-based
T47D = assay: Antiproliferative activity against human T47D cells after 72 hrs by CCK8 assay; assay type: functional, cell-based; method in brief: as §1
[2] = biological target: DNA topoisomerase 2-alpha (Homo sapiens) (UniProt P11388); assay: Inhibition of human recombinant topoisomerase-2alpha-mediated relaxation of supercoiled pBR322 DNA at 100 uM after 30 mins by ethidium bromide staining based agarose gel electrophoresis method relative to control
[3] = biological target: DNA topoisomerase 2-alpha (Homo sapiens) (UniProt P11388); conditions: 250 uM
Bos taurus [4] = species: Bos taurus; assay: Induction of calf thymus DNA intercalation assessed as inhibition of ethidium bromide binding to DNA after 30 mins by fluorescence assay
Method in brief: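 Calf thymus DNA ([…]) premixed with EtBr ([…]) in 10 mM Tris buffer pH 7.2, 30 min at room temperature with shaking. Compound then added at increasing concentrations […], final DMSO 1% (vehicle for untreated control), further 30 min at room temperature. EtBr fluorescence read at 471 nm excitation, emission spectrum collected 500–700 nm.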

HCT-15 [5] = assay: Potency index, ratio of adriamycin IC50 to compound IC50 for human HCT15 cells; assay type: functional
HCT-15 [6] = assay: Potency index, ratio of etoposide IC50 to compound IC50 for human HCT15 cells; assay type: functional
HCT-15 [7] = assay: Potency index, ratio of camptothecin IC50 to compound IC50 for human HCT15 cells; assay type: functional
[8] = biological target: T1, Topoisomerase I/II (Homo sapiens) (UniProt P11387+P11388); assay: Inhibition of topoisomerase-1/topoisomerase-2 in human HCT15 cell nuclear extract at 50 uM preincubated for 24 hrs followed by supercoiled pBR322 DNA addition measured after 20 mins by ethidium bromide staining based agarose gel electrophoresis method relative to control; assay type: protein assay
Method in brief: (§2)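 HCT15 cells treated 24 h at 25, 50 or 100 µM, then nuclear fractions prepared. Nuclear extract incubated with 100 ng pBR322 at 37 °C to read relaxation by endogenous topo I/II. Products run on 1.0% agarose at 50 V for 50 min in TAE, EtBr-stained, UV-visualized. Inhibition percent averaged over three experiments.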

HCT-15 [9] = assay: Induction of apoptosis in human HCT15 cells assessed as decrease in Bcl2 level after 24 hrs by Western blot method; assay type: functional, cell-based
Method in brief: (§3)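 HCT15 cells grown to 80% confluency, then treated 24 h at […]. Lysis buffer: Tris/NaCl/1% Triton X-100 with protease inhibitors. 60 µg protein run on 12% SDS-PAGE and transferred to PVDF. Blocked in 5% milk/TBST, primary antibodies 1:1000 for 2-3 h, HRP anti-rabbit 1:2000 for 2 h, ECL detection.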

[10] = biological target: T1, Topoisomerase I/II (Homo sapiens); assay: Inhibition of topoisomerase-1/topoisomerase-2 in human HCT15 cell nuclear extract at 25 uM preincubated for 24 hrs followed by supercoiled pBR322 DNA addition measured after 20 mins by ethidium bromide staining based agarose gel electrophoresis method relative to control; assay type: protein assay; method in brief: as §2
[11] = biological target: DNA topoisomerase 2-alpha (Homo sapiens) (UniProt P11388); assay: Poison activity at human recombinant topoisomerase 2 alpha assessed as stabilization of enzyme-DNA cleavable complex by measuring formation of linear DNA at 100 to 500 uM using supercoiled pBR322 DNA after 30 mins by ethidium bromide staining based agarose gel electrophoresis method
Method in brief: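 250 ng supercoiled pBR322 preincubated with 3 units human topo II for 10 min in topo II relaxation buffer. Compound then added at 100 or 500 µM and incubated 30 min more at 37 °C. SDS stop, proteinase K 0.25 mg/mL at 45 °C for 30 min. Run on 1% agarose with EtBr at 30 V for 6 h, linear DNA band scored.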

[12] = biological target: T1, Topoisomerase I/II (Homo sapiens); assay: Inhibition of topoisomerase-1/topoisomerase-2 in human HCT15 cell nuclear extract preincubated for 24 hrs followed by supercoiled pBR322 DNA addition measured after 20 mins by ethidium bromide staining based agarose gel electrophoresis method; assay type: protein assay; method in brief: as §2
Bos taurus [13] = species: Bos taurus; assay: Induction of calf thymus DNA intercalation assessed as inhibition of ethidium bromide binding to DNA up to 40 uM after 30 mins by fluorescence assay
Method in brief: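 Calf thymus DNA ([…]) premixed with EtBr ([…]) in 10 mM Tris, pH 7.2, for 30 min at room temperature. Compound added at increasing concentrations […], with 1% DMSO final in all wells including control. Incubated 30 min more with shaking. Fluorescence excited at 471 nm, emission collected 500-700 nm.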

HCT-15 [14] = assay: Induction of apoptosis in human HCT15 cells assessed as increase in Bax level after 24 hrs by Western blot method; assay type: functional, cell-based; method in brief: as §3
HCT-15 [15] = assay: Induction of apoptosis in human HCT15 cells assessed as increase in cleaved PARP level after 24 hrs by Western blot method; assay type: functional, cell-based; method in brief: as §3
[16] = biological target: DNA topoisomerase 2-alpha (Homo sapiens) (UniProt P11388); assay: Poison activity at human recombinant topoisomerase 2 in human HCT15 cells assessed as […] at 50 uM after 2 hrs by Western blot method; assay type: cell-based
HCT-15 [17] = assay: Induction of DNA damage in human HCT15 cells assessed as increase in gammaH2AX level at 30 uM after 24 hrs by Western blot method; assay type: functional, cell-based
Method in brief: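 HCT15 cells exposed to 30 µM for 24 h, then lysed. 60 µg protein per sample run on 12% SDS-PAGE, and γ-H2AX detected by western blot.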

HCT-15 [18] = assay: Induction of DNA damage in human HCT15 cells assessed as comet tail formation at 30 uM after 24 hrs using SYBRGreen stain by electrophoresis based fluorescence microscopic method (reference value: 3 +/- 1.1%); assay type: functional
[19] = biological target: T1, Topoisomerase I/II (Homo sapiens); assay: Inhibition of topoisomerase-1/topoisomerase-2 in human HCT15 cell nuclear extract at 100 uM preincubated for 24 hrs followed by supercoiled pBR322 DNA addition measured after 20 mins by ethidium bromide staining based agarose gel electrophoresis method relative to control; assay type: protein assay; method in brief: as §2
[20] = biological target: DNA topoisomerase 2-alpha (Homo sapiens) (UniProt P11388); assay: Inhibition of human topoisomerase-2 alpha-mediated kinetoplast DNA decatenation after 30 mins by ethidium bromide staining based agarose gel electrophoresis
Method in brief: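 75 ng kDNA in 50 mM Tris-HCl pH 8.0, 120 mM KCl, 10 mM MgCl₂, 0.5 mM DTT, 0.5 mM ATP, 30 µg/mL BSA. Compound added at 250 or 500 µM final, reaction started with 3 units topo II, 10 µL, 30 min at 37 °C. Stopped with SDS/ficoll/dye, proteinase K 0.25 mg/mL for 30 min. Run on 1.2% agarose containing EtBr.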

T1 sequence (P11387 whole entry, looked up): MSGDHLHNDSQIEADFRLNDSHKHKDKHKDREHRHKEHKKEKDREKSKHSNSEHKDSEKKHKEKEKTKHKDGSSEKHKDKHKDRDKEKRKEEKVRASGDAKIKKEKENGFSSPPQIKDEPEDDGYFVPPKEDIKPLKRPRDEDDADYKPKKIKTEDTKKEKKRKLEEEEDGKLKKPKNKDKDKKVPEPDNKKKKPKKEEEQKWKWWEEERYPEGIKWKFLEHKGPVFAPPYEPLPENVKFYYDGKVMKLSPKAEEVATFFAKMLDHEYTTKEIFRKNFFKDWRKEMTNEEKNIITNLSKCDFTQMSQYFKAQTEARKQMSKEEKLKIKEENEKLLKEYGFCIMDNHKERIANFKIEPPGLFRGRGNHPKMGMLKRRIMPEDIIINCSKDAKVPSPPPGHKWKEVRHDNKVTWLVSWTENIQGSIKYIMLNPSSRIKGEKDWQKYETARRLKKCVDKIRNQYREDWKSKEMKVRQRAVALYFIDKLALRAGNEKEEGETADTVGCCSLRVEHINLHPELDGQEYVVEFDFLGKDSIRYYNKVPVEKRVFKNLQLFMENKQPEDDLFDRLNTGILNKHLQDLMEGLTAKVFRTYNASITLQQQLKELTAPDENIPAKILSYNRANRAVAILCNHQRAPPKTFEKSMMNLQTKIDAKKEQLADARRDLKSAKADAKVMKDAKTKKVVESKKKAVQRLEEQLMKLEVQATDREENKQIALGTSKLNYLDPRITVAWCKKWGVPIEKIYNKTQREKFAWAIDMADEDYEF
T1 sequence (P11388 whole entry, looked up): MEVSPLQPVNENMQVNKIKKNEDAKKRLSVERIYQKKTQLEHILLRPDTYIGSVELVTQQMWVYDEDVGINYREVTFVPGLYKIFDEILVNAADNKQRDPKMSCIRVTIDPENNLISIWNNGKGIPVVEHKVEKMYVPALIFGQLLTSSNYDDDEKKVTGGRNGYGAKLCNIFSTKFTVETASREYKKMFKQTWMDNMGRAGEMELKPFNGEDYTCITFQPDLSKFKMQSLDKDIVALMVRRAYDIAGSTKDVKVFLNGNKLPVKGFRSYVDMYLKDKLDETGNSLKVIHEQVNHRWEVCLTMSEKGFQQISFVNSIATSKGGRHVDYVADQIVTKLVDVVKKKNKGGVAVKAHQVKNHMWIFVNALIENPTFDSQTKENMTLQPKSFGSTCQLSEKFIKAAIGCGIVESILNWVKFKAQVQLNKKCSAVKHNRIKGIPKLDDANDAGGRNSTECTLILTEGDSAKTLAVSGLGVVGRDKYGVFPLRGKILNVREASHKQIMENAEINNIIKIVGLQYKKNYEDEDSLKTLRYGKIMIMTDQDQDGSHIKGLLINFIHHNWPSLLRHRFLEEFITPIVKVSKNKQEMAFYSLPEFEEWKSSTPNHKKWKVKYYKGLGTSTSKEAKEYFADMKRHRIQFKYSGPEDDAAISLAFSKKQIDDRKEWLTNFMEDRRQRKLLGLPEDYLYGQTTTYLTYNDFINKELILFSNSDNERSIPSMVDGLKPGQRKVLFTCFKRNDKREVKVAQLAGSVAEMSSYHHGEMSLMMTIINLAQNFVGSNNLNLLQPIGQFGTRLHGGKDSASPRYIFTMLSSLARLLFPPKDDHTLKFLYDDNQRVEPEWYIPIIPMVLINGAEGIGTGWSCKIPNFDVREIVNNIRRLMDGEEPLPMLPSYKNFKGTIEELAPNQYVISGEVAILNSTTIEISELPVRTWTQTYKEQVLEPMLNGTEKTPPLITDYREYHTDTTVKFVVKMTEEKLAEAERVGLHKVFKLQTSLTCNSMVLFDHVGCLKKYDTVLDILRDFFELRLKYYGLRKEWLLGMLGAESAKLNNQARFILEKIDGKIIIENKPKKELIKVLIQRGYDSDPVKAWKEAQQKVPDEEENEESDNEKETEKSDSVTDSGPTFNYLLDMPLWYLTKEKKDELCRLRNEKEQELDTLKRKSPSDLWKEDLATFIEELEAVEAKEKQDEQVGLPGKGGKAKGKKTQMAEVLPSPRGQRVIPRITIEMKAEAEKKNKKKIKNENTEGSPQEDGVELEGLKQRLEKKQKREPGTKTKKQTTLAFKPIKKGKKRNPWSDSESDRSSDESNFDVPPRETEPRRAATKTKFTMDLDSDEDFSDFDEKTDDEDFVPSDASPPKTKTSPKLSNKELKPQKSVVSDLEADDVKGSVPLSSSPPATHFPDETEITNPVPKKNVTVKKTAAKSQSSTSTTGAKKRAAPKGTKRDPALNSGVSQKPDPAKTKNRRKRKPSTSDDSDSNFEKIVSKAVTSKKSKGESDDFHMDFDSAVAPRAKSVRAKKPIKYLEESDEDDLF
Sequence of DNA topoisomerase 2-alpha (Homo sapiens) (P11388 whole entry): as the sequence (P11388 whole entry, looked up) above

Row | Structure (SMILES) | IC50 (HCT-15 [1]) [nM] | IC50 (HeLa) [nM] | IC50 (T47D) [nM] | inhibition [2] | also measured
1 | Oc1ccc(-c2cc(-c3ccccc3Cl)nc3c2oc2ccccc23)cc1 | 400 | 3900 | 6100 | 92.8% | –
2 | Cc1c2ccncc2c(C)c2c1[nH]c1ccccc12 | – | – | – | – | inhibition [3]: Active
3 | Oc1ccccc1-c1cc(-c2ccc(Cl)cc2)nc2c1oc1ccccc12 | > 50000 | 9500 | > 50000 | 86.7% | –
4 | Oc1cccc(-c2cc(-c3ccc(Cl)cc3)c3oc4ccccc4c3n2)c1 | > 50000 | 11100 | 2000 | inactive | –
5 | Oc1cccc(-c2cc(-c3ccccc3Cl)nc3c2oc2ccccc23)c1 | 1600 | 4400 | 1500 | 82.9% | –
6 | COc1cc(NS(C)(=O)=O)ccc1Nc1c2ccccc2nc2ccccc12 | – | – | – | – | inhibition (Bos taurus [4]): Dose-dependent effect
7 | Oc1cccc(-c2cc(-c3ccccc3Cl)c3oc4ccccc4c3n2)c1 | 1400 | 4300 | 100 | 60.2% | –
8 | Oc1ccccc1-c1cc(-c2cccc(Cl)c2)nc2c1oc1ccccc12 | 10 | 5200 | 400 | 84% | Ratio IC50 (HCT-15 [5]): 100; Ratio IC50 (HCT-15 [6]): 540; Ratio IC50 (HCT-15 [7]): 60
9 | Oc1ccccc1-c1cc(-c2cccc(Cl)c2)c2oc3ccccc3c2n1 | > 50000 | > 50000 | > 50000 | 4.7% | –
10 | Oc1ccc(-c2cc(-c3cccc(Cl)c3)c3oc4ccccc4c3n2)cc1 | 5900 | > 50000 | > 50000 | 4.9% | –
11 | Oc1ccc(-c2cc(-c3ccccc3Cl)c3oc4ccccc4c3n2)cc1 | 46200 | 15900 | 800 | 52.7% | –
12 | COc1cccc2c1C(=O)c1c(O)c3c(c(O)c1C2=O)C[C@@](O)(C(=O)CO)C[C@@H]3O[C@H]1C[C@H](N)[C@H](O)[C@H](C)O1 [DOXORUBICIN HYDROCHLORIDE] | 1000 | – | 300 | – | –
13 | Oc1ccc(-c2cc(-c3ccc(Cl)cc3)nc3c2oc2ccccc23)cc1 | 200 | 4300 | 5900 | 100% | inhibition [8]: 45.5%; Activity (HCT-15 [9]): Dose-dependent effect; inhibition [10]: 38.2%; Activity [11]: inactive; inhibition [12]: Dose-dependent effect; inhibition (Bos taurus [13]): inactive; Activity (HCT-15 [14]): Dose-dependent effect; Activity (HCT-15 [15]): Dose-dependent effect; Activity [16]: inactive; Activity (HCT-15 [17]): inactive; Activity (HCT-15 [18]): 6.3%; inhibition [19]: 58.4%; inhibition [20]: Dose-dependent effect
14 | Oc1cccc(-c2cc(-c3cccc(Cl)c3)c3oc4ccccc4c3n2)c1 | 5900 | 6400 | 1200 | 35% | –
15 | Oc1cccc(-c2cc(-c3ccc(Cl)cc3)nc3c2oc2ccccc23)c1 | 200 | 5700 | 2100 | 87.9% | –
16 | CC[C@@]1(O)C(=O)OCc2c1cc1n(c2=O)Cc2cc3ccccc3nc2-1 [CAMPTOTHECIN] | 600 | 90 | 2100 | – | inhibition [8]: 80.5%; inhibition [10]: 74.6%
17 | C[C@@H](CN1CC(=O)NC(=O)C1)N1CC(=O)NC(=O)C1 [DEXRAZOXANE] | – | – | – | – | Activity (HCT-15 [17]): inactive; Activity (HCT-15 [18]): 5.5%
18 | Oc1cccc(-c2cc(-c3cccc(Cl)c3)nc3c2oc2ccccc23)c1 | 400 | 4300 | 1400 | 85.4% | –
19 | Oc1ccccc1-c1cc(-c2ccccc2Cl)c2oc3ccccc3c2n1 | 300 | 10900 | 3000 | 58.2% | –
20 | Oc1ccc(-c2cc(-c3ccc(Cl)cc3)c3oc4ccccc4c3n2)cc1 | 21300 | 11800 | 11600 | 65.6% | –
21 | Oc1ccccc1-c1cc(-c2ccc(Cl)cc2)c2oc3ccccc3c2n1 | > 50000 | > 50000 | > 50000 | 55.8% | –
22 | Oc1ccccc1-c1cc(-c2ccccc2Cl)nc2c1oc1ccccc12 | 400 | 2800 | 3900 | 85.6% | –
23 | Oc1ccc(-c2cc(-c3cccc(Cl)c3)nc3c2oc2ccccc23)cc1 | 200 | 900 | 1900 | 95.4% | –
